Screens (PubChem)
NR1D1 modulator = modulates human Rev-erb alpha binding to DNA; Rev-erbα–FITC-DNA binding, fluorescence polarization, 90 min; activity, % at 10 µM; hit rate 0.79% among 370,000;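 active means activity above about 14%, limit read from the data; passing the limit was not always enough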;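 further: 0% = DMSO wells with 35 nM protein and 100% = DMSO wells with 750 nM protein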
NR2E3 ag-1 = activates human NR2E3 receptor; Q9Y5X4; inhibition of corepressor binding, % at 3.98 µM; CHO-S Gal4-NCOR/VP16-NR2E3 two-hybrid, luciferase; hit rate 0.35% among 360,000;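 active means inhibition above the mean of all tested compounds plus 3 SD, cut at about 70% in these data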;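 further: 0% = DMSO with NR2E3 transfected cells and 100% = cells lacking NR2E3 construct; higher means lower luciferase signal from less NR2E3 corepressor binding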
Target sequence (Q9Y5X4 whole entry, looked up, the tested form may be a part): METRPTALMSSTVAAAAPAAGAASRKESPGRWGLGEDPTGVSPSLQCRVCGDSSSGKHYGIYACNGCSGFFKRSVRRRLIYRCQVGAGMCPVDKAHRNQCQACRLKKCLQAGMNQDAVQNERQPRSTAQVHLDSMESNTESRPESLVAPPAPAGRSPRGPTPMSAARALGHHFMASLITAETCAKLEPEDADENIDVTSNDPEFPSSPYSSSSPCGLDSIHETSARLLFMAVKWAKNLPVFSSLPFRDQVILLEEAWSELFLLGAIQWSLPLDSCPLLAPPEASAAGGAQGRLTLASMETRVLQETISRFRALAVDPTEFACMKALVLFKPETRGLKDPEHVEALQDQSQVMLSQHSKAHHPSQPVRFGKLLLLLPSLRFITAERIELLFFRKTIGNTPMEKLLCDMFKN
PG9 binder = PG9 antibody binding by small molecule; TR-FRET gp120-PG9 antibody binding; inhibition, % at 6.7 µM; hit rate 0.43% among 360,000; AID 624416; in the data active means inhibition above about 8.5%
NR2E3 ag-2 = NR2E3 (human) agonism. Q9Y5X4. inhibition of corepressor binding, % at 4.78 µM. hit rate 0.12% among 320,000. GST-NR2E3/biotin-RetCOR TR-FRET, 1536-well. AID 2300;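 active means percent inhibition above the cutoff of mean plus 3 SD of all tested compounds, set per screening campaign, cut at about 20% in these data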;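 further: 0% = DMSO wells and 100% = biotin wells as full block of FRET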
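System: GST-tagged NR2E3 plus biotinylated RetCOR corepressor; Buffer or medium: pH 7.5 Tris-based buffer; Probe or stimulus: RetCOR corepressor, biotinylated, 7 nM; Doses: compound at 4.8 µM, single dose; Schedule: 5 h incubation at 4 °C; Technique: time-resolved FRET; Evaluation: percent inhibition of TR-FRET ratio; Replication: one well per compound, singlicate testing.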
NR2E3 ag conf = NR2E3 agonism confirmed in two-hybrid assay | AID 624378 | hit rate 51% among 2,300 | CHO-S mammalian two-hybrid NR2E3-NCOR, luciferase luminescence | shares compounds with NR2E3 ag-1 | inhibition, % at 3.98 µM;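 active means average inhibition above a cutoff equal to the mean inhibition of all tested compounds plus one SD, cut at about 70% in these data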;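 further: 0% = DMSO in NR2E3 cells and 100% = DMSO in cells lacking NR2E3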
VP16 counter = counter-screen for NR2E3 agonists: GAL4-VP16 reporter inhibitors; shares compounds with NR2E3 ag-1; CHO-S GAL4-VP16 luciferase reporter, luminescence; inhibition, % at 3.98 µM; hit rate 29% among 2,300;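 active means mean inhibition above a cutoff equal to the average over all tested compounds plus one standard deviation, cut at about 70% in these data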;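 further: luciferase from a UAS reporter driven by GAL4-VP16 transactivation; 0% = DMSO with VP16-transfected cells and 100% = DMSO with cells lacking VP16; higher means less reporter light so more repression of VP16 activity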
Numbers without * were called inactive; / = not tested or not shown. An excerpt weighted towards active compounds, which were near 1.4% of everything screened.

SMILES | NR1D1 modulator | NR2E3 ag-1 | PG9 binder | NR2E3 ag-2 | NR2E3 ag conf | VP16 counter
Cc1cn([C@@H](CCCCNC(=O)OC(C)(C)C)C(=O)NCCCCCCCCCCC(=O)N2CCN(C(=O)OC(C)(C)C)CC2)nn1 | / | 56 | / | 3 | 74* | 64
CC1(C(=O)NS(=O)(=O)c2ccc(C#N)cc2)CCN1C(=O)C1(c2ccccc2)CC1 (centres undefined) | -3 | -27 | 1 | / | / | /
CCOC(=O)c1cc(S(=O)(=O)Nc2cccc(OC)c2)cn1C | -2 | 54 | -1 | 0 | 25 | 28
O=C(CNC(=O)c1cc2c(n(-c3ccccc3)c1=O)CCCC2=O)c1ccccc1 | 5 | 8 | 0 | 2 | / | /
Nc1[nH]c(C(=O)c2ccccc2)c(-c2cccc3ccccc23)c1C(=O)NCc1ccc(Cl)cc1Cl | -1 | / | -1 | / | / | /
COc1ccccc1N1N=C(c2ccc([N+](=O)[O-])cc2)CC1c1ccccc1 (centres undefined) | 15 | 15 | -1 | -1 | / | /
Oc1ccccc1/C=N/NC(=S)NC1CC2CC1C1C=CCC21 (centres undefined) | -3 | 53 | 0 | -1 | -102 | -116
CC1CN(c2ncnc3c2oc2ccccc23)CC(C)O1 (centres undefined) | -1 | -43 | 1 | 2 | / | /
Cc1c(C)c2cccnc2c2ncccc12 | / | 79* | / | 0 | 39 | 9
Cc1cc(/C=C2\SC(=S)N(Cc3ccco3)C2=O)c(C)n1-c1cccnc1 | 5 | -32 | -3 | / | / | /
COc1ccc(NC(=O)CSc2nc(C)c3c(c2C#N)CCCC3)cc1 | 0 | -18 | 0 | -1 | / | /
CCN(CC(=O)NCc1cccs1)C(=O)c1ccc(-c2cccc(C(F)(F)F)c2)o1 | -5 | 54 | -1 | 1 | 20 | -7
O=c1[nH]cnc2c1nnn2C1OC(CO)C(O)C1O (centres undefined) | 11 | 49 | -1 | / | -40 | 26
CC(=O)N1CC(C)Sc2ccc(S(=O)(=O)NCCc3cccc(C)c3)cc21 (centres undefined) | 0 | 79* | -2 | 1 | 77* | 70
OCCCNc1ncnc2c1ncn2[C@H]1CN(Cc2ccncc2)C[C@@H](CO)O1 | 1 | 10 | 0 | / | / | /
O=C(CN1CCN(c2ccc(O)cc2)CC1)Nc1ccc(S(=O)(=O)N2CCCC2)cc1 | -1 | -13 | 4 | / | / | /
CCOc1cc(/C=C2\C(=O)NN(c3ccccc3)C2=O)cc([N+](=O)[O-])c1O | -9 | -8 | -14 | 1 | / | /
Cc1cccc(NC(=O)/C(=C\c2cccs2)NC(=O)c2ccccc2)c1 | / | 56 | / | 0 | 6 | -10
CC(C)(C)OC(=O)N1Cc2ccccc2C[C@H]1C(=O)NCC(=O)Nc1ccc2c(c1)OCCO2 | 7 | 59 | -2 | -2 | 27 | 8
COc1cnc(N(C)C)nc1Sc1ccc(Cl)cc1 | 5 | -18 | 1 | 0 | / | /
CCOc1ccc(C(=O)Nc2ccc(NC(=O)c3ccco3)c(Cl)c2)cc1Cl | 22 | -17 | 4 | 2 | / | /
Cc1cccn2c(=O)c(C(=O)NCCCN3CCCCC3C)c(O)nc12 (centres undefined) | -6 | 15 | -3 | -3 | / | /
O=C(C1CCCN1S(=O)(=O)c1cccc2nsnc12)N1CCCCC1 (centres undefined) | 2 | -7 | 1 | -4 | / | /
CCc1ccc(S(=O)(=O)/N=C2\C=CC(=O)c3ccccc32)cc1 | / | / | / | 3 | / | /
Cc1ccc(OCc2cc(C(=O)NC3CCCCC3)no2)cn1 | 4 | 83* | -1 | -1 | 59 | 55
O=C(O)CN1C(=O)/C(=C/c2ccc(N3CCCCC3)o2)SC1=S | -1 | -12 | 0 | 1 | / | /
CCOC(=O)C1=C(c2ccccc2)O/C(=C(/C#N)C(F)(F)F)S1 | / | / | / | 3 | / | /
Cc1cc(OCC(=O)NCc2ccccn2)c2c(C)c(C)c(=O)oc2c1 | -2 | 21 | 0 | 2 | / | /
O=C(CSC1=NS(=O)(=O)c2cc(Cl)ccc2N1)Nc1ccccc1C(F)(F)F | 5 | 1 | -1 | 0 | / | /
CCOC(=O)CC1CCCCN1C(=O)c1cc(COc2cccc3cnccc23)on1 (centres undefined) | -3 | 101* | -3 | -2 | 91* | 88*
